Source: the RNAGym collection of RNA variant scans (doi:10.1126/science.aae0568)
This sample holds only a part of the variants without activity.

B1: tRNA (parent)
chain: GUUCCGUUGGCGUAAUGGUAACGCGUCUCCCUCCUAAGGAGAAGACUGCGGGUUCGAGUCCCGUACGGAACG

Variants of: B1
Assay: yeast fitness relative to wild type (ratio to wild type); higher = fitter; tRNA-Arg(CCU), competitive growth, 37 C, YPD
In short: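 Variants of the tRNA-Arg(CCU) gene were chemically synthesised with a 3% per-site mutation rate across 69 sites and placed at the native genomic locus in Saccharomyces cerevisiae. Six parallel replicates of the pooled strains were competed in YPD at 37°C for 24 hours, and gene amplicons from the start and end populations were read by 100-nucleotide paired-end sequencing. Darwinian fitness relative to wild type was derived from changes in genotype frequencies. Genotypes required ≥ 100 starting reads, and estimates < 0.5 were set to 0.5.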
G67U A69G showed a yeast fitness of 1.05. Work on G63C G67A yielded a yeast fitness of 0.692. Work on C62U G68C A69G yielded a yeast fitness of 0.567. For C61A G67A, the yeast fitness was 0.582. Work on C62U A70U yielded a yeast fitness of 0.996. U64C A70G gave a yeast fitness of 0.844. Work on U64C A70U yielded a yeast fitness of 0.953. Variant C61U A69U has a yeast fitness of 1.02. Variant C60U C66U has a yeast fitness of 0.711. C60U U64C gave a yeast fitness of 0.833. For A65G A70U, the yeast fitness was 0.943. In the case of A65G A70G, the yeast fitness is reported as 0.865. G67A A69U showed a yeast fitness of 0.733. For G67A A69C, the yeast fitness was 0.877. For G63A G67A A69G, the yeast fitness was ≤ 0.5. For A65G C66G G68A, the yeast fitness was 0.575. A65C C66U gave a yeast fitness of 0.89. A65C C66G gave a yeast fitness of 0.588. Work on A65C C66A yielded a yeast fitness of 0.808. U64A A65U A70U showed a yeast fitness of 0.601. Work on C62U C66A yielded a yeast fitness of 0.686. Variant C62U C66G has a yeast fitness of 0.731. Variant C61U G67A has a yeast fitness of 0.649. Variant C61U G67U has a yeast fitness of 0.86. With C62G A65G A70U the yeast fitness was ≤ 0.5. For C62G G68C A70G, the yeast fitness was ≤ 0.5. C62A A70G gave a yeast fitness of 0.674. With C62U U64A the yeast fitness was 0.735. In the case of C66U G68C, the yeast fitness is reported as 0.779. In the case of G63A A65C, the yeast fitness is reported as 0.942. Variant C62U G63A has a yeast fitness of 0.719. Work on C62U G63C yielded a yeast fitness of 0.752. Work on G63C U64C yielded a yeast fitness of 0.969. Work on C61U A70U yielded a yeast fitness of 1.04. A69U showed a yeast fitness of 1.04. A69G showed a yeast fitness of 0.982. Variant A69C has a yeast fitness of 1.03. Variant C61U G63C has a yeast fitness of 0.565. Variant U64A C66U has a yeast fitness of 0.942. U64A C66G gave a yeast fitness of 0.7. C61G C66U gave a yeast fitness of 0.635. With C60G C66G A69G the yeast fitness was 0.593. C66G showed a yeast fitness of 0.902. Variant C66A has a yeast fitness of 0.766. With C66U the yeast fitness was 0.968. A65C G68A gave a yeast fitness of 0.767. C61U C66U gave a yeast fitness of 0.929. Variant C61U C66G has a yeast fitness of 0.706. For C62A A65U A70U, the yeast fitness was 0.531. With C62G A70C the yeast fitness was 0.679. In the case of C62G A65U A69U, the yeast fitness is reported as 0.535. In the case of C61G G63C, the yeast fitness is reported as 0.532. With C66U G67A the yeast fitness was 0.841. Work on C62U A69U yielded a yeast fitness of 0.955. In the case of A65U C66G G68C, the yeast fitness is reported as ≤ 0.5. In the case of G67C A69G, the yeast fitness is reported as 0.977. For G67C A69C, the yeast fitness was 0.651. For C60U A70G, the yeast fitness was 0.786. Work on C61U U64C yielded a yeast fitness of 0.902. With C61U U64A the yeast fitness was 0.606. Work on G68A A70G yielded a yeast fitness of 0.885. In the case of C61G C62A, the yeast fitness is reported as 0.503. Variant C61G C62G has a yeast fitness of 0.741. In the case of C60G G63A G67A, the yeast fitness is reported as ≤ 0.5. In the case of C66U A69G, the yeast fitness is reported as 0.801. G63A C66G gave a yeast fitness of 0.678. C61G A65G C66U A69G gave a yeast fitness of 0.646. In the case of C61U A69G A70C, the yeast fitness is reported as 0.923. C61A A70C gave a yeast fitness of 0.694. C60U G67A gave a yeast fitness of 0.721. U64C A65C gave a yeast fitness of 0.891. With C62U A69G A70U the yeast fitness was 0.648. Variant C61A G63C has a yeast fitness of 0.618. In the case of G67A A70U, the yeast fitness is reported as 0.938. Variant G67A A70G has a yeast fitness of 0.917.
